Hits are enriched below; roughly 2.3% of the tested compounds scored in any of these assays.
CRFBP-R2 agonist: agonists of CRF-BP/CRF-R2 complex, primary screen, cell-based, HEK293, calcium dye fluorescence, uHTS. CRF-binding protein / CRF receptor 2 complex (human). calcium dye fluorescence (FLIPR); percent of saturating CRF peptide response. activation, % at 13.2 µM. hit rate 0.46% among 350,000. AID 588473, 2011;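 active = activation of at least 50%, plus an integration ratio under a set limit after plate pattern correction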;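 also: plate controls were neutral control wells without compound for no effect and CRF at EC100 for full effect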
TPT1 inh: Candida albicans TPT1 enzyme inhibitors, primary screen, biochemical, fluorescence polarization; tRNA 2'-phosphotransferase TPT1 (Candida albicans SC5314); recombinant caTPT1, FP RNA substrate dephosphorylation; inhibition, % at 5 µM; hit rate 0.81% among 300,000; AID 1962, 2009;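 active = inhibition above the mean of all tested compounds plus 3 SD, set per screening campaign, cut at about 24% in these data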;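 also: plate controls were DMSO alone for no effect and ferristatin control at 100 nM for full effect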
HNF4A DNA FP: change in binding of human HNF4A to DNA, primary screen, biochemical, fluorescence polarization, FITC-DNA. Hepatocyte nuclear factor 4-alpha (Homo sapiens), P41235. 1 h. activity change, % at 10 µM. hit rate 0.3% among 360,000. AID 1224865, 2016; in the data active = activity change above about 30%, passing the limit was not always enough
CSN deneddyl inh: inhibitors of CSN-mediated cullin deneddylation, primary screen, biochemical, fluorescence polarization, uHTS; COP9 signalosome complex subunit 5 (Homo sapiens), Q92905; Purified CSN, SCF-Nedd8-OG deneddylation; inhibition, % at 12.5 µM; hit rate 0.38% among 360,000; AID 651999, 2013;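 active = pattern-corrected inhibition above about 35%, with an unprinted fluorescence ratio check between 0.5 and 1.5, limit read from the data, passing the limit was not always enough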;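 also: 0% = enzyme with substrate and 100% = substrate without enzyme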
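Material: purified human Csn5 enzyme expressed in HEK293T cells / Medium: Tris buffer pH 7.5, NaCl, DTT, Tween-20, trehalose, ovalbumin / Compound dosing: 12.5 µM single point / Schedule: 90 min incubation of compound, enzyme and substrate at room temperature / Signal: fluorescence polarization of the substrate / Control set: no-enzyme wells high, enzyme-with-substrate wells low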
CRFBP-R2 block: antagonists of CRF-BP/CRF-R2 complex, primary screen, cell-based, HEK293, calcium dye fluorescence, uHTS. CRF-induced calcium fluorescence. inhibition, % at 11.8 µM. hit rate 0.59% among 350,000;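 active = inhibition of the ligand-induced calcium signal above about 50% at the single tested concentration, limit read from the data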
Rpn11 inh: Rpn11 (PSMD14) deubiquitinase inhibitors, primary screen, biochemical, fluorescence polarization, uHTS | 26S proteasome non-ATPase regulatory subunit 14 (Homo sapiens), O00487 | hit rate 0.59% among 360,000 | human 26S proteasome, Ub4-pepOG fluorescence polarization; 20S core pre-blocked with epoxomicin | calls only at 20 µM;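 active = inhibition at 20 µM, scaled to each plate's controls, above about 33%, limit read from the data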
Target sequence (O00487 whole entry, looked up): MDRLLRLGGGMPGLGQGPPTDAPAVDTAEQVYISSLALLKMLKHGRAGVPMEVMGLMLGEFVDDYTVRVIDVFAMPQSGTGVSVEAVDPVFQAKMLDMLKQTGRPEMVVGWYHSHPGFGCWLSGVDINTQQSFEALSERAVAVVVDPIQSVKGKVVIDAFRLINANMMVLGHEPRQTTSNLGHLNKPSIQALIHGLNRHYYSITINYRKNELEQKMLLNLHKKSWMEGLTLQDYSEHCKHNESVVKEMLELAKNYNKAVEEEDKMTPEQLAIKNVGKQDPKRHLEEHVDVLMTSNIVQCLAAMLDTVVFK
caTPT1 confirm: Candida albicans TPT1 inhibitors, confirmation, biochemical, fluorescence polarization, triplicate | shares compounds with TPT1 inh | recombinant caTPT1, RNase T1 coupled | inhibition, % at 5 µM | hit rate 74% among 2,400;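 active = inhibition above the primary screen limit, the mean inhibition of all tested compounds plus 3 SD, cut at about 25% in these data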
RNase T1 inh: RNase T1 inhibitors, counter-screen for TPT1 inhibitor project, biochemical, fluorescence polarization; shares compounds with TPT1 inh; RNase T1 cleavage, 1536-well; inhibition, % at 5 µM; hit rate 83% among 2,400; AID 2153, 2009;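 active = inhibition above the solvent-only control well mean plus 3 SD, limit set per screening run, cut at about 23% in these data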;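 also: plate controls were DMSO wells with enzyme for no effect and wells without RNase T1 for full effect; inhibitors block cleavage so intact labeled substrate keeps polarization high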
Target sequence (P00651 whole entry, looked up): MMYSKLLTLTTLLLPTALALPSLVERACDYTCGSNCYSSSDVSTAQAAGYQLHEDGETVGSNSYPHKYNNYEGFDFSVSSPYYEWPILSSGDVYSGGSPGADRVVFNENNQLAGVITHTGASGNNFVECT
Rpn11 inh conf: Rpn11 (PSMD14) deubiquitinase inhibitors, confirmation, biochemical, fluorescence polarization, single concentration. AID 602318, 2012. inhibition, % at 20 µM. hit rate 29% among 1,900. purified human 26S proteasome, Ub4-pepOG fluorescence polarization; proteasome pretreated with epoxomicin. shares compounds with Rpn11 inh
MMP-2 counter-1: MMP-2 enzyme inhibition, confirmation, counter-screen for RPN11 inhibitor project, biochemical, fluorescence, single concentration | shares compounds with Rpn11 inh | recombinant MMP-2, FRET peptide cleavage fluorescence | inhibition, % at 20 µM | hit rate 4% among 1,900 | AID 602330, 2012;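 also: human MMP-2 activated beforehand with APMA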
Thrombin FP: bovine thrombin protease inhibition, confirmation, counter-screen for Rpn11 inhibitor project, biochemical, fluorescence polarization, single concentration | shares compounds with Rpn11 inh | bovine thrombin cleavage of Ub4-pepOG | inhibition, % at 20 µM | hit rate 13% among 1,900;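 active = mean inhibition at least 40% at 20 µM, or signal 3 deviations below plate average, so some actives read negative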;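 also: plate controls were thrombin with DMSO for no effect and buffer wells lacking thrombin for full effect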
CSN deneddyl val: Csn5 deneddylation inhibitors, confirmation, biochemical, fluorescence polarization, single concentration, SCF-Nedd8OG substrate. AID 720654, 2013. inhibition, % at 16.6 µM. Csn5 deneddylation of SCF-Nedd8OG, 90 min. shares compounds with CSN deneddyl inh. hit rate 62% among 540; in the data active = inhibition above about 50%;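 also: 0% = DMSO with enzyme and 100% = no enzyme wells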
MMP-2 counter-2: MMP-2 protease inhibition counter-screen, confirmation, counter-screen for CSN deneddylation inhibitor project, biochemical, fluorescence, single concentration. inhibition, % at 16.6 µM. hit rate 33% among 540. shares compounds with CSN deneddyl inh. AID 720655, 2013. recombinant MMP-2, FRET substrate fluorescence, 60 min;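 active = corrected plate-normalized z-score of 5 or more, or -5 or less, or inhibition of 15% or more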;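 also: plate controls were DMSO wells with enzyme for no effect and buffer wells lacking MMP-2 for full effect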
Thrombin counter: counter-screen for CSN deneddylation inhibitors: bovine thrombin inhibition; shares compounds with CSN deneddyl inh; hit rate 49% among 540; inhibition, % at 16.6 µM; AID 720656; bovine thrombin cleavage of Ub4-pepOG, fluorescence polarization;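 active = inhibition at or above a set limit, with a fluorescence interference ratio between 0.5 and a set maximum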
An asterisk follows results filed as active. Rule as the data show it, unless noted: active = inhibition above about 40%; inactive = the rest.

How did COP(=O)(CC(=O)O)c1ccccc1 (centres undefined) do in these assays?
CRFBP-R2 agonist: -1; TPT1 inh: 0; HNF4A DNA FP: 2; CSN deneddyl inh: 6; CRFBP-R2 block: 9; Rpn11 inh: inactive

Results for CC(=NCc1cccnc1)c1c(O)n(C2CCCCC2)c(=O)[nH]c1=O ?
CRFBP-R2 agonist: 0; TPT1 inh: -1; HNF4A DNA FP: -1; CSN deneddyl inh: 7; CRFBP-R2 block: -34; Rpn11 inh: inactive

Results for CC(Cc1ccccc1)NCC(=O)Nc1cc(N(C)C)nc2ccccc12 (centres undefined) ?
CRFBP-R2 agonist: -1; TPT1 inh: -4; HNF4A DNA FP: 0; CSN deneddyl inh: -1; CRFBP-R2 block: -13; Rpn11 inh: inactive

Results for N#Cc1c(/N=C/c2c(O)n(Cc3ccco3)c(=O)[nH]c2=O)sc2c1CCCC2 ?
CRFBP-R2 agonist: 12; TPT1 inh: 44*; HNF4A DNA FP: -3; CSN deneddyl inh: 43*; CRFBP-R2 block: 4; Rpn11 inh: inactive; caTPT1 confirm: 8; RNase T1 inh: 14; CSN deneddyl val: 73*; MMP-2 counter-2: 10; Thrombin counter: -2

What do the screens show for `O=c1[nH]c(=O)n(Cc2ccco2)c(O)c1/C=N/N1CCCCCC1`?
CRFBP-R2 agonist: 0; TPT1 inh: 0; HNF4A DNA FP: 0; CSN deneddyl inh: 6; CRFBP-R2 block: -19; Rpn11 inh: inactive

What do the screens show for `CCOc1ccc(N2C(=O)/C(=C/c3ccc(C)o3)C(=O)NC2=S)cc1`?
CRFBP-R2 agonist: -1; TPT1 inh: 32*; HNF4A DNA FP: 21; CSN deneddyl inh: 27; CRFBP-R2 block: 1; Rpn11 inh: active; caTPT1 confirm: 47*; RNase T1 inh: 57*; Rpn11 inh conf: 25; MMP-2 counter-1: 57*; Thrombin FP: 34

What do the screens show for `CC1(C)OC(c2ccccc2)=C/C(=C/C=C2C(=O)NC(=O)NC2=O)O1`?
CRFBP-R2 agonist: 31; TPT1 inh: 113*; HNF4A DNA FP: 184; CSN deneddyl inh: 96*; CRFBP-R2 block: -52; caTPT1 confirm: 107*; RNase T1 inh: 106*; CSN deneddyl val: 195*; MMP-2 counter-2: -4; Thrombin counter: -8

What do the screens show for `O=C1NC(=O)C(=Cc2ccco2)C(=O)N1`?
CRFBP-R2 agonist: 3; HNF4A DNA FP: -7; CSN deneddyl inh: 19; CRFBP-R2 block: -5; Rpn11 inh: inactive

What do the screens show for `Cc1cccc(N2C(=O)/C(=C/c3ccc(CN(CCC#N)S(C)(=O)=O)o3)C(=O)NC2=S)c1`?
CRFBP-R2 agonist: 2; TPT1 inh: 34*; HNF4A DNA FP: 22; CSN deneddyl inh: 31; CRFBP-R2 block: 17; Rpn11 inh: active; caTPT1 confirm: 21; RNase T1 inh: 29*; Rpn11 inh conf: 73*; MMP-2 counter-1: 46*; Thrombin FP: 125*

Results for CCN(CC)c1ccc(N=Cc2c(O)n(Cc3ccco3)c(=O)[nH]c2=O)cc1 ?
CRFBP-R2 agonist: 60*; TPT1 inh: 45*; HNF4A DNA FP: 102; CSN deneddyl inh: 62*; CRFBP-R2 block: -49; caTPT1 confirm: 64*; RNase T1 inh: 69*; MMP-2 counter-2: -14; Thrombin counter: 25*

What do the screens show for `CCC(C)N1C(=O)/C(=C\c2ccc(N3CCCCCC3)cc2)C(=O)NC1=S` (centres undefined)?
CRFBP-R2 agonist: 3; TPT1 inh: 25*; HNF4A DNA FP: 8; CSN deneddyl inh: 24; CRFBP-R2 block: -77; Rpn11 inh: active; caTPT1 confirm: 37*; RNase T1 inh: 58*; Rpn11 inh conf: 3; MMP-2 counter-1: 9; Thrombin FP: 0

What do the screens show for `NS(=O)(=O)c1ccc(N=Cc2c(O)n(C3CCCCC3)c(=O)n(C3CCCCC3)c2=O)cc1`?
CRFBP-R2 agonist: 6; TPT1 inh: 44*; HNF4A DNA FP: 6; CSN deneddyl inh: 23; CRFBP-R2 block: -14; Rpn11 inh: active; caTPT1 confirm: 19; RNase T1 inh: 25*; Rpn11 inh conf: 22; MMP-2 counter-1: -20; Thrombin FP: 18

Screens deposited in PubChem by several laboratories.
